# Laboratory results: ChEMBL document CHEMBL5705905, “Pharmacological targeting of kinases MST1 and MST2 augments tissue repair and regeneration” (Sci Transl Med, 2016)
# Activity calls are given as the source filed them. No cut-off for these calls is given here.
# Experiments:
# [1] = target: Serine/threonine-protein kinase TAO3 (Homo sapiens, UniProt Q9H2K8); assay: Binding affinity to TAOK3 (unknown origin) assessed as dissociation constant
# [2] = target: Serine/threonine-protein kinase DCLK2 (Homo sapiens) (UniProt Q8N568); assay: Inhibition of DCAMKL2 (unknown origin) assessed as remaining activity at 1 uM by Kinome scan method relative to control
# [3] = target: Peripheral plasma membrane protein CASK (Homo sapiens) (UniProt O14936); assay: Inhibition of CASK (unknown origin) assessed as remaining activity at 1 uM by Kinome scan method relative to control
# How it was run: (§1)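 Active-site-dependent competition-binding profiling (KINOMEscan) at 1 μM against a 468-kinase panel; compound supplied from a 10 mM DMSO stock. Read-out is ctrl% = (test signal − positive control signal)/(negative control signal − positive control signal) × 100. DMSO is the negative control (100%) and a control compound the positive control (0%). Lower ctrl% means tighter binding.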
# [4] = target: Tyrosine-protein kinase Fes/Fps (Homo sapiens) (UniProt P07332); assay: Inhibition of FES (unknown origin) assessed as remaining activity at 1 uM by Kinome scan method relative to control
# Mus musculus [5] = assay: Protection against human hepatocyte transplanted FRG mouse assessed as Fah-deficient hepatocyte survival at 1 mg/kg, ip administrated once a daily for 28 days by H&E staining based immunohistochemical analysis; format: functional, organism-based; conditions: Liver, time 28.0 day
# [6] = target: Tyrosine-protein kinase Yes (Homo sapiens) (UniProt P07947); assay: Inhibition of YES (unknown origin) assessed as remaining activity at 1 uM by Kinome scan method relative to control
# [7] = target: Serine/threonine-protein kinase STK11 (Homo sapiens) (UniProt Q15831); assay: Inhibition of LKB1 (unknown origin) assessed as remaining activity at 1 uM by Kinome scan method relative to control
# [8] = target: BDNF/NT-3 growth factors receptor (Homo sapiens) (UniProt Q16620); assay: Inhibition of TRKB (unknown origin) assessed as remaining activity at 1 uM by Kinome scan method relative to control
# [9] = target: Mitogen-activated protein kinase kinase kinase 10 (Homo sapiens) (UniProt Q02779); assay: Inhibition of MLK2 (unknown origin) assessed as remaining activity at 1 uM by Kinome scan method relative to control
# [10] = target: Casein kinase I isoform gamma-3 (Homo sapiens) (UniProt Q9Y6M4); assay: Inhibition of CSNK1G3 (unknown origin) assessed as remaining activity at 1 uM by Kinome scan method relative to control; how it was run: as §1
# [11] = Binding affinity to phosphorylated ABL1 T315I mutant (unknown origin) assessed as dissociation constant; design: species or system Homo sapiens
# Mus musculus [12] = assay: In vivo inhibition of MST1/2 in mouse assessed as block in MOB1 phosphorylation level at 1 mg/kg, ip administration by immunoblot analysis; format: functional, organism-based
# How it was run: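 Wild-type mice received escalating intraperitoneal doses, and livers were collected 3 h later. Liver lysates were immunoblotted for p-MOB1 and quantified relative to controls. Means ± SD, n = 3, Student's t test.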
# [13] = target: Serine/threonine-protein kinase D3 (Homo sapiens) (UniProt O94806); assay: Inhibition of PRKD3 (unknown origin) assessed as remaining activity at 1 uM by Kinome scan method relative to control
# [14] = test system: Receptor-type tyrosine-protein kinase FLT3 (Homo sapiens), P36888 [UNDEFINED MUTATION]; assay: Inhibition of FLT3 […]/D835V mutant (unknown origin) assessed as remaining activity at 1 uM by Kinome scan method relative to control
# [15] = target: Mitogen-activated protein kinase kinase kinase 13 (Homo sapiens) (UniProt O43283); assay: Inhibition of LZK (unknown origin) assessed as remaining activity at 1 uM by Kinome scan method relative to control
# [16] = target: Cyclin-dependent kinase-like 1 (Homo sapiens) (UniProt Q00532); assay: Inhibition of CDKL1 (unknown origin) assessed as remaining activity at 1 uM by Kinome scan method relative to control; how it was run: as §1
# [17] = test system: Tyrosine-protein kinase ABL1 (Homo sapiens), P00519 [F317L]; assay: Inhibition of ABL1 F317L mutant (unknown origin) assessed as remaining activity at 1 uM by Kinome scan method relative to control
# How it was run: (§2)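 Active-site-dependent competition-binding (KINOMEscan) panel of 468 kinases, test compound at 1 μM (from a 10 mM DMSO stock). Read-out is ctrl% = (test signal − positive control signal)/(negative control signal − positive control signal) × 100. DMSO is the negative control (100%) and a control compound is the positive control (0%). Lower ctrl% means tighter binding.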
# [18] = target: MAP kinase-activated protein kinase 5 (Homo sapiens) (UniProt Q8IW41); assay: Inhibition of MAPKAPK5 (unknown origin) assessed as remaining activity at 1 uM by Kinome scan method relative to control
# [19] = target: Dual specificity protein kinase CLK2 (Homo sapiens) (UniProt P49760); assay: Inhibition of CLK2 (unknown origin) assessed as remaining activity at 1 uM by Kinome scan method relative to control; how it was run: as §1
# [20] = target: Serine/threonine-protein kinase 33 (Homo sapiens) (UniProt Q9BYT3); assay: Inhibition of STK33 (unknown origin) assessed as remaining activity at 1 uM by Kinome scan method relative to control
# Mus musculus [21] = assay: Anti-colitis activity against DSS-induced mouse assessed as high Ki67-positive proliferating cells at 1 mg/kg, ip administrated daily for 8 days by IHC staining; format: functional, organism-based; conditions: Colon, time 8.0 day
# How it was run: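 Wild-type mice received oral DSS for 7 days with vehicle or 1 mg/kg daily. Colon sections were stained by IHC for YAP, BrdU and Ki67, and positive cells were quantified per animal. Means ± SD, n = 10, Student's t test.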
# [22] = test system: Proto-oncogene tyrosine-protein kinase receptor Ret (Homo sapiens), P07949 [V804L]; assay: Inhibition of RET V804L (unknown origin) assessed as remaining activity at 1 uM by Kinome scan method relative to control
# [23] = target: Wee1-like protein kinase 2 (Homo sapiens) (UniProt P0C1S8); assay: Inhibition of WEE2 (unknown origin) assessed as remaining activity at 1 uM by Kinome scan method relative to control
# [24] = target: Dual specificity tyrosine-phosphorylation-regulated kinase 1A (Homo sapiens) (UniProt Q13627); assay: Inhibition of DYRK1A (unknown origin) assessed as remaining activity at 1 uM by Kinome scan method relative to control
# [25] = target: Tyrosine-protein kinase ABL1 (Homo sapiens, UniProt P00519, Q252H); assay: Inhibition of phosphorylated ABL1 Q252H mutant (unknown origin) in presence of ATP by enzymatic assay
# [26] = target: Activin receptor type-1-like (Homo sapiens) (UniProt P37023); assay: Inhibition of ACVRL1 (unknown origin) assessed as remaining activity at 1 uM by Kinome scan method relative to control; how it was run: as §2
# [27] = target: Misshapen-like kinase 1 (Homo sapiens) (UniProt Q8N4C8); assay: Inhibition of MINK (unknown origin) assessed as remaining activity at 1 uM by Kinome scan method relative to control
# [28] = target: Serine/threonine-protein kinase SIK2 (Homo sapiens) (UniProt Q9H0K1); assay: Inhibition of SIK2 (unknown origin) assessed as remaining activity at 1 uM by Kinome scan method relative to control
# Chain of Wee1-like protein kinase 2 (Homo sapiens) (P0C1S8 whole entry, looked up): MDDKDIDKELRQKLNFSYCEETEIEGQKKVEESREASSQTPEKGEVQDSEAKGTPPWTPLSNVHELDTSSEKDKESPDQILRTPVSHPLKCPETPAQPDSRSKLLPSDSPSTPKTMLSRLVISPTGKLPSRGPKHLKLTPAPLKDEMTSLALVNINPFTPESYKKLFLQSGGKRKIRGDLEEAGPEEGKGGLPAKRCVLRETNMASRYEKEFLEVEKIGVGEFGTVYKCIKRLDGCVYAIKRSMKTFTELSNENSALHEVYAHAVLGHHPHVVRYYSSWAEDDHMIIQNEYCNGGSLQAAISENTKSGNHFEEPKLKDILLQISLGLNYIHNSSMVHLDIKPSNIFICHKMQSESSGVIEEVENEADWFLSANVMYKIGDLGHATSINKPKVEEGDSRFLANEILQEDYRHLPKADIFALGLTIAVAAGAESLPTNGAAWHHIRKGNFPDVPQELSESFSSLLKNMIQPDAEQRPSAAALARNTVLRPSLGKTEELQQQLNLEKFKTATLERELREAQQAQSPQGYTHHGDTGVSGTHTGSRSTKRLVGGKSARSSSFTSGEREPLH
# Chain of Peripheral plasma membrane protein CASK (Homo sapiens) (O14936 whole entry): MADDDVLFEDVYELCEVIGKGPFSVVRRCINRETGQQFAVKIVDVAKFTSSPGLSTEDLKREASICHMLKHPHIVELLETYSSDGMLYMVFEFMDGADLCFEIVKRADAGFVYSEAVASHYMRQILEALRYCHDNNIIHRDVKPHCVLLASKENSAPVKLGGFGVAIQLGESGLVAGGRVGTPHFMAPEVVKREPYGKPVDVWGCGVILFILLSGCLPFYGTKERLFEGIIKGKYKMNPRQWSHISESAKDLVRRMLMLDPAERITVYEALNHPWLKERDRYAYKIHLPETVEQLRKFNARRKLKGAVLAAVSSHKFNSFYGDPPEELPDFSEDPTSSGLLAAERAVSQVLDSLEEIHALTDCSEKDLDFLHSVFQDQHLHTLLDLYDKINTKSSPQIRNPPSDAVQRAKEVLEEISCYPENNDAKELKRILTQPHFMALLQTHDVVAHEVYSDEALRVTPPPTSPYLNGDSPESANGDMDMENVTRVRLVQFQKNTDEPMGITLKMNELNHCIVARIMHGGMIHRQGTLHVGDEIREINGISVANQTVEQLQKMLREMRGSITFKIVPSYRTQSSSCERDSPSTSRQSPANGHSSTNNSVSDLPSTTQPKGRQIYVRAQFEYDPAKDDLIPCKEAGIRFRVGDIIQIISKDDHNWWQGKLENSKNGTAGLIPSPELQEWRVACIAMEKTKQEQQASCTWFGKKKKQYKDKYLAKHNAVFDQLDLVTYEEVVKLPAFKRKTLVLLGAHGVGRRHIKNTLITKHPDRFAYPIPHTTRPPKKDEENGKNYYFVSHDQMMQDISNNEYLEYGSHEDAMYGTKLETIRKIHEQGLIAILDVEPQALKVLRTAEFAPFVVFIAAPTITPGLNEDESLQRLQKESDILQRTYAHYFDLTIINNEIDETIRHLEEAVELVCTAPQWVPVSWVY
# Chain of Proto-oncogene tyrosine-protein kinase receptor Ret (Homo sapiens), P07949 [V804L] (P07949 whole entry V804L): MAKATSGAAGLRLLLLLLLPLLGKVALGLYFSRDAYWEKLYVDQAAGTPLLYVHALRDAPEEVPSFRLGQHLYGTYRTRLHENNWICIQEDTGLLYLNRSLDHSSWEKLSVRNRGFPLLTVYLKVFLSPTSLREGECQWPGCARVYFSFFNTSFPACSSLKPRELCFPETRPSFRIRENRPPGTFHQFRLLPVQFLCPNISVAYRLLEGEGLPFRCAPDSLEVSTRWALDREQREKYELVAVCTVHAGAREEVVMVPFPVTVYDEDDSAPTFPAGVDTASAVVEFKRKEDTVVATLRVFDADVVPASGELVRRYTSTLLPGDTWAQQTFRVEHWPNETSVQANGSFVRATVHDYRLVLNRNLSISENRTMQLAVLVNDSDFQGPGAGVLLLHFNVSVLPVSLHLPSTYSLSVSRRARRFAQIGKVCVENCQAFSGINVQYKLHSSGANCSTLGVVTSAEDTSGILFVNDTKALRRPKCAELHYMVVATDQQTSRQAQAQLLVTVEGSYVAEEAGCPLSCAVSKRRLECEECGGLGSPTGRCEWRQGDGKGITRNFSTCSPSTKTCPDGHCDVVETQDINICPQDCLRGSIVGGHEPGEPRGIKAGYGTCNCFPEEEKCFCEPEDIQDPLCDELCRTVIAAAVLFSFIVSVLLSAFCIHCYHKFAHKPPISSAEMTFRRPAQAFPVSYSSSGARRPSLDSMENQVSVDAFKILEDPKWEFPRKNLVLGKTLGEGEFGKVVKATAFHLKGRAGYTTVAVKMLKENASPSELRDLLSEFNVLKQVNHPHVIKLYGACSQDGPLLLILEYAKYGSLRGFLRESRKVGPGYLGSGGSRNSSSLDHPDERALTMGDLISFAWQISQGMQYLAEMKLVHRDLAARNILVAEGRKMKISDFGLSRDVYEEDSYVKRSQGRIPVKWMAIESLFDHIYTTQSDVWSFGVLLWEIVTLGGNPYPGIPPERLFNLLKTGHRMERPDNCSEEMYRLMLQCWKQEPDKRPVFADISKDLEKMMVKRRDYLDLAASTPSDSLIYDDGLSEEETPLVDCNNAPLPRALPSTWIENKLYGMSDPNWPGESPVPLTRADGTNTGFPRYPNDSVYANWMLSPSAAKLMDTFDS
# Chain of Activin receptor type-1-like (Homo sapiens) (P37023 whole entry): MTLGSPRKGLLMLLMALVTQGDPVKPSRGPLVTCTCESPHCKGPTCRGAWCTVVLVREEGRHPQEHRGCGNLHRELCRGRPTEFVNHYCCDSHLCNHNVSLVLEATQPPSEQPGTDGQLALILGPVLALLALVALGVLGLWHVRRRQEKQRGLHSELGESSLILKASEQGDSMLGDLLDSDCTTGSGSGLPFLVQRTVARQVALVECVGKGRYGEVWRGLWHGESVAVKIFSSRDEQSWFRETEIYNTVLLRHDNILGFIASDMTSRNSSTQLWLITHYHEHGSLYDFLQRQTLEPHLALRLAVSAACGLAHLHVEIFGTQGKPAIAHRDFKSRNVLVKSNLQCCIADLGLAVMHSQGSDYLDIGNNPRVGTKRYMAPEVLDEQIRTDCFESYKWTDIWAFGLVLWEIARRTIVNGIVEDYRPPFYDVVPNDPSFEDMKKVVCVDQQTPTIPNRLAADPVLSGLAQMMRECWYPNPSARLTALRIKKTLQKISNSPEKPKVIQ
# Chain of Serine/threonine-protein kinase DCLK2 (Homo sapiens) (Q8N568 whole entry): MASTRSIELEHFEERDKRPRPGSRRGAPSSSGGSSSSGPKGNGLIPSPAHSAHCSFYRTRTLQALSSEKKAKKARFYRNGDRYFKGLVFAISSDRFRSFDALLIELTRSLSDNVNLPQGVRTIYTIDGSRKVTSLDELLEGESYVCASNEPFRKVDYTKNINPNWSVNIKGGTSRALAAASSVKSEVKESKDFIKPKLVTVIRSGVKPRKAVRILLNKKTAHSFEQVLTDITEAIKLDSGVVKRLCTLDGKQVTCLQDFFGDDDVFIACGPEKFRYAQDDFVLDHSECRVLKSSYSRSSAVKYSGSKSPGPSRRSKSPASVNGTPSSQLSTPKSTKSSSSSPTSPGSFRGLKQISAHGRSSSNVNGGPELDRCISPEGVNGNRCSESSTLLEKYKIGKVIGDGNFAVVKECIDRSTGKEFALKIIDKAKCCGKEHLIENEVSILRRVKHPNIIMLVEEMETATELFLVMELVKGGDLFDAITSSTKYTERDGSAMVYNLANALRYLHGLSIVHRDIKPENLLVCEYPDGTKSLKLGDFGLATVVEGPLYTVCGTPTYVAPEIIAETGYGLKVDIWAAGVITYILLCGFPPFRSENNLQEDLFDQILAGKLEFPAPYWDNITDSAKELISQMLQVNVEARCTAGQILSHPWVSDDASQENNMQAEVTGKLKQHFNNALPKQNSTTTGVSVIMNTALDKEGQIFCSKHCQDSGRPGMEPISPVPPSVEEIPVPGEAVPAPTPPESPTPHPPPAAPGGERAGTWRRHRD
# Chain of Tyrosine-protein kinase Yes (Homo sapiens) (P07947 2-543 limits assumed): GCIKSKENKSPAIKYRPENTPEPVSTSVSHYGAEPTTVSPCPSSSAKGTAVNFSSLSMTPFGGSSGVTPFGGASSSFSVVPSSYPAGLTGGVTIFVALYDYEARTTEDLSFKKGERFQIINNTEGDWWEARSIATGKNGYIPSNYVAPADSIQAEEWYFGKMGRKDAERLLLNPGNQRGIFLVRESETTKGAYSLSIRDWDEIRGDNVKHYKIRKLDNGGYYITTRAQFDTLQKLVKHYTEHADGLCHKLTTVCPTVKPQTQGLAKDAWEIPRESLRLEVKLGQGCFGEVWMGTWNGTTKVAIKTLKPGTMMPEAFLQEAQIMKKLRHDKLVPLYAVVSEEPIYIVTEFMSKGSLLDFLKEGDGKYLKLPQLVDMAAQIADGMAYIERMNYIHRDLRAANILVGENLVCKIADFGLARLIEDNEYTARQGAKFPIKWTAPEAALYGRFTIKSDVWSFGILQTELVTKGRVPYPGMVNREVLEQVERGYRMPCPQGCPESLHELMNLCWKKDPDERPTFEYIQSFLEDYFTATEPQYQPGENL
# Chain of MAP kinase-activated protein kinase 5 (Homo sapiens) (Q8IW41 whole entry): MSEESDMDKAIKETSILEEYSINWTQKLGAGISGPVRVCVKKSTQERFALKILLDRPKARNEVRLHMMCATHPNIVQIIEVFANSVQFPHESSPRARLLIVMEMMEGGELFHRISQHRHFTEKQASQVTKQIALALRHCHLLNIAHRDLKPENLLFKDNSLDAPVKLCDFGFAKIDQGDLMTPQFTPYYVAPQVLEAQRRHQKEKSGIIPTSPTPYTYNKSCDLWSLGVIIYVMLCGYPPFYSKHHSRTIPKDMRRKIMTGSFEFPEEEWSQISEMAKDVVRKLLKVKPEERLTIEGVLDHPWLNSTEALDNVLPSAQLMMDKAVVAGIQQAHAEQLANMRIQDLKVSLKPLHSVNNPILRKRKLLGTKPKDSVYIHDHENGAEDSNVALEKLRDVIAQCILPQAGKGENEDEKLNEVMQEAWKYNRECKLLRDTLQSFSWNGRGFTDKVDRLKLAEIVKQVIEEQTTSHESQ
smiles,measurement,setting,value
CN1C(=O)c2sccc2N(C)c2nc(Nc3ccc(S(N)(=O)=O)cc3)ncc21,Kd,[1],610 nM
same,Activity,[2],84%
same,Activity,[3],78%
same,Activity,[4],39%
same,Activity,Mus musculus [5],inactive
same,Activity,[6],100%
same,Activity,[7],96%
same,Activity,[8],35%
same,Activity,[9],77%
same,Activity,[10],72%
same,Kd,[11],14 nM
same,inhibition,Mus musculus [12],Active
same,Activity,[13],65%
same,Activity,[14],27%
same,Activity,[15],86%
same,Activity,[16],100%
same,Activity,[17],32%
same,Activity,[18],91%
same,Activity,[19],71%
same,Activity,[20],97%
same,Activity,Mus musculus [21],Active
same,Activity,[22],78%
same,Activity,[23],91%
same,Activity,[24],81%
same,IC50,[25],11.6 nM
same,Activity,[26],100%
same,Activity,[27],58%
same,Activity,[28],100%
